The source of these data is ChEMBL document CHEMBL4229530, “5-Adamantan thiadiazole-based thiazolidinones as antimicrobial agents. Design, synthesis, molecular docking and evaluation” (2018).

Values after ≈ are worked out from the molar mass of the structure shown.

Assay [1] concerns Pseudomonas aeruginosa. The assay is described as follows: Antibacterial activity against drug-resistant Pseudomonas aeruginosa after 24 hrs by INT dye based microdilution assay. Format: functional. In outline:
(§1)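 Broth microdilution in tryptic soy broth. Overnight culture adjusted to 1×10^5 CFU/mL, giving 1.0×10^4 CFU per well. Compounds dissolved in 5% DMSO and tested at 0.001-1.0 mg/ml. Plates incubated 24 h at 37°C. INT (0.2 mg/mL) then added, with 30 min at 37°C. Duplicate, repeated three times.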
On the technique in general: Broth dilution looks for growth in wells or tubes with falling amounts of substance.

Another assay concerns Aspergillus niger. The assay is described as follows: Antifungal activity against Aspergillus niger ATCC 6275 after 72 hrs by serial dilution assay. Format: functional. To be noted: ATCC 6275, 72 h. The method, boiled down: (§2)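 Modified microdilution: fungal spores washed off malt agar with sterile 0.85% saline plus 0.1% Tween 80, adjusted to about 1.0×10^5 per 100 µL well. Compounds in 5% DMSO (0.001-1.0 mg/ml) in malt broth; 72 h at 28°C on rotary shaker (160 rpm). MIC is lowest concentration without visible growth under binocular microscope. Bifonazole and ketoconazole controls (1-3500 µg/mL); three independent experiments in duplicate.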

Assay [2] concerns Escherichia coli. Nature of the assay: Antibacterial activity against Escherichia coli ATCC 35210 after 24 hrs by INT dye based microdilution assay. Type of assay: functional. Particulars: ATCC 35210, 24 h. In outline: (§3)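 Broth microdilution in tryptic soy broth: overnight bacterial culture adjusted to 1×10^5 CFU/mL, 1.0×10^4 CFU per well; compounds dissolved in 5% DMSO, tested at 0.001-1.0 mg/ml; 24 h at 37°C. Streptomycin and ampicillin as positive controls, 5% DMSO as negative control; duplicate, repeated three times.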

A further assay has as its system Penicillium ochrochloron. Nature of the assay: Antifungal activity against Penicillium ochrochloron ATCC 9112 after 72 hrs by serial dilution assay. Format: functional. Particulars: ATCC 9112, 72 h. The method, boiled down: as §2
Assay [3] concerns Listeria monocytogenes. Nature of the assay: Antibacterial activity against Listeria monocytogenes NCTC 7973 after 24 hrs by INT dye based microdilution assay. To be noted: NCTC 7973, 24 h. Format: functional. In outline:
as §3

The test system of another assay is Aspergillus fumigatus. Nature of the assay: Antifungal activity against Aspergillus fumigatus isolate 1022 after 72 hrs by serial dilution assay. Format: functional. To be noted: isolate 1022, 72 h. The method, boiled down:
as §2

In another assay the test system is Micrococcus flavus. The assay is described as follows: Antibacterial activity against Micrococcus flavus ATCC 10240 after 24 hrs by INT dye based microdilution assay. Format: functional. To be noted: ATCC 10240, 24 h. In outline: as §3
Another assay concerns Aspergillus versicolor. Nature of the assay: Antifungal activity against Aspergillus versicolor ATCC 11730 after 72 hrs by serial dilution assay. Type of assay: functional. To be noted: ATCC 11730, 72 h. The method, boiled down: as §2
For assay [4], the system named is Staphylococcus aureus. Nature of the assay: Antibacterial activity against methicillin-resistant Staphylococcus aureus after 24 hrs by INT dye based microdilution assay. Type of assay: functional. The method, boiled down: as §1
Assay [5] concerns Escherichia coli. The assay is described as follows: Antibacterial activity against drug-resistant Escherichia coli after 24 hrs by INT dye based microdilution assay. Format: functional. The method, boiled down:
as §1

For the next assay, the system named is Talaromyces funiculosus. The assay is described as follows: Antifungal activity against Penicillium funiculosum ATCC 36839 after 72 hrs by serial dilution assay. To be noted: ATCC 36839, 72 h. Format: functional. The method, boiled down:
as §2

Assay [6] deals with Staphylococcus aureus. The assay is described as follows: Antibacterial activity against Staphylococcus aureus ATCC 6538 after 24 hrs by INT dye based microdilution assay. Type of assay: functional. To be noted: ATCC 6538, 24 h. The method, boiled down:
as §3

The next assay relates to Penicillium verrucosum. Nature of the assay: Antifungal activity against Penicillium cyclopium var verucosum after 72 hrs by serial dilution assay. Type of assay: functional. The method, boiled down:
as §2

The subject of a further assay is Bacillus cereus. The assay is described as follows: Antibacterial activity against Bacillus cereus after 24 hrs by INT dye based microdilution assay. Format: functional. In outline: as §3
The next assay concerns Trichoderma viride. The assay is described as follows: Antifungal activity against Trichoderma viride IAM 5061 after 72 hrs by serial dilution assay. Format: functional. Particulars: IAM 5061, 72 h. The method, boiled down:
as §2

For a further assay, the system named is Aspergillus ochraceus. Nature of the assay: Antifungal activity against Aspergillus ochraceus ATCC 12066 after 72 hrs by serial dilution assay. Particulars: ATCC 12066, 72 h. Format: functional. In outline: as §2
The next assay relates to Enterobacter cloacae. Nature of the assay: Antibacterial activity against Enterobacter cloacae after 24 hrs by INT dye based microdilution assay. Type of assay: functional. The method, boiled down:
as §3

The subject of assay [7] is Pseudomonas aeruginosa. Nature of the assay: Antibacterial activity against Pseudomonas aeruginosa ATCC 27853 after 24 hrs by INT dye based microdilution assay. Format: functional. To be noted: ATCC 27853, 24 h. In outline:
as §3

Assay [8] has as its system Listeria monocytogenes. Nature of the assay: Potency index, ratio of ampicillin MIC to compound MIC for antibacterial activity against Listeria monocytogenes NCTC 7973. Type of assay: functional.
Another assay has as its system Salmonella typhimurium. Nature of the assay: Antibacterial activity against Salmonella typhimurium ATCC 13311 after 24 hrs by INT dye based microdilution assay. Type of assay: functional, Salmonella enterica subsp. enterica serovar Typhimurium. To be noted: Salmonella enterica, ATCC 13311, 24 h. The method, boiled down: as §3
Assay [9] has as its system Listeria monocytogenes. Nature of the assay: Potency index, ratio of streptomycin MIC to compound MIC for antibacterial activity against Listeria monocytogenes NCTC 7973. Type of assay: functional.

As for `O=C1N/C(=N\c2nnc(C34CC5CC(CC(C5)C3)C4)s2)S/C1=C/c1cccc([N+](=O)[O-])c1`, the MIC (in general, the smallest concentration in the dilution series that meets the test's criterion for growth inhibition) came out at 53.5 µM (≈ 25 µg/mL) against Pseudomonas aeruginosa [1]; 214 µM (≈ 100 µg/mL) in the assay with Aspergillus niger; 0.0418 µM (≈ 0.0195 µg/mL) with Escherichia coli [2]; 214 µM (≈ 100 µg/mL) with Penicillium ochrochloron; 17 µM (≈ 7.95 µg/mL) against Listeria monocytogenes [3]; 107 µM (≈ 50 µg/mL) against Aspergillus fumigatus. Further, the MIC in the assay with Micrococcus flavus is 41.8 µM (≈ 19.5 µg/mL); against Aspergillus versicolor, 107 µM (≈ 50 µg/mL); in the assay with Staphylococcus aureus [4], 0.107 µM (≈ 0.05 µg/mL); in the assay on Escherichia coli [5] it was 0.0535 µM (≈ 0.025 µg/mL); against Talaromyces funiculosus, 107 µM (≈ 50 µg/mL); with Staphylococcus aureus [6] it was 0.0418 µM (≈ 0.0195 µg/mL). Moreover, the MIC against Penicillium verrucosum was 0.107 µM (≈ 0.05 µg/mL); in the assay on Bacillus cereus it was 21.4 µM (≈ 10 µg/mL); against Trichoderma viride, 53.5 µM (≈ 25 µg/mL); in the assay with Aspergillus ochraceus, 107 µM (≈ 50 µg/mL); against Enterobacter cloacae, 41.8 µM (≈ 19.5 µg/mL); against Pseudomonas aeruginosa [7] it was 21.4 µM (≈ 10 µg/mL). The same compound had an MIC in the assay on Salmonella typhimurium of 21.4 µM (≈ 10 µg/mL). In addition, the Ratio in the assay on Listeria monocytogenes [8] is on record as 29; in the assay on Listeria monocytogenes [9], 20.
